Compound activity deposited in PubChem by Broad Institute.
In the library only some 1.3% were active in any assay of this set; here they are far more common.
INS-1E GSIS act: GLuc luminescence reporter in INS-1E cells, primary screen for activators of glucose-dependent secretion of insulin | AID 743287, 2014 | INS-1E GLuc reporter insulin secretion, 2-3 h | activation, % at 16.6 µM | 0.61% of 370,000 active;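 active means lowest replicate activation of at least 40%, so every replicate reaches that level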;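 further: 0% = median of neutral control wells and 100% = median of IBMX positive control wells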
AF4-AF9 inh: inhibitors of AF4 peptide binding to AF9, primary screen, biochemical, AlphaScreen, biotin-AF4 peptide, FLAG-AF9, single point | Protein AF-9 (Homo sapiens), P42568 | inhibition, % at 10 µM | 0.47% of 350,000 active | AID 651704, 2012;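 active means every replicate reaching a set inhibition limit, whatever the replicate mean, cut at about 25% in these data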;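 further: 0% = plate neutral control median and 100% = total signal loss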
RAD54 branch: inhibitors of human RAD54 branch migration, primary screen, biochemical, fluorescence, single point. DNA repair and recombination protein RAD54-like (Homo sapiens), Q92698. RAD54 Holliday junction branch migration, FAM/BHQ fluorescence. inhibition, % at 10.4 µM. 0.14% of 360,000 active. AID 602329, 2012;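 active means mean normalized replicate activity at least 40 and at least half of replicates scoring 40 or more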;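 further: 0% = median of neutral control wells and 100% = median of positive control wells; inhibitors cause a drop in the FAM fluorescence signal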
S100A4 inh HTS: inhibitors of S100A4-myosin IIA peptide binding, primary screen, biochemical, fluorescence polarization, TAMRA-MyoIIA peptide | AID 652163, 2013 | 0.14% of 360,000 active | inhibition, % at 10.7 µM;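 active means mean inhibition of at least 70% across replicates, with every replicate also reaching that level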
Target sequence (P26447 whole entry, looked up): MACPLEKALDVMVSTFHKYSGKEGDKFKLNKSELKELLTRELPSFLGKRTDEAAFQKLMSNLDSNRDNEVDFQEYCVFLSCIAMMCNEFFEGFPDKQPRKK
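Material: S100A4 monomer protein | Medium: HEPES pH 7.2 with CaCl2, KCl, NaCl, DTT, Triton | Reagent: Labelled myosin peptide probe, 5 nM | Doses: One dose per compound | Times: 5 min incubation before reading | Benchmarks: Neutral control DMSO, positive control TFP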
RAD52 inh: RAD52 DNA annealing inhibitors, primary screen, biochemical, FRET, single point, set 2. recombinant RAD52 DNA annealing, FRET fluorescence. inhibition, % at 18.7 µM. 0.46% of 360,000 active;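 active means every replicate showing at least 50% inhibition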
Target sequence (P43351 whole entry, looked up): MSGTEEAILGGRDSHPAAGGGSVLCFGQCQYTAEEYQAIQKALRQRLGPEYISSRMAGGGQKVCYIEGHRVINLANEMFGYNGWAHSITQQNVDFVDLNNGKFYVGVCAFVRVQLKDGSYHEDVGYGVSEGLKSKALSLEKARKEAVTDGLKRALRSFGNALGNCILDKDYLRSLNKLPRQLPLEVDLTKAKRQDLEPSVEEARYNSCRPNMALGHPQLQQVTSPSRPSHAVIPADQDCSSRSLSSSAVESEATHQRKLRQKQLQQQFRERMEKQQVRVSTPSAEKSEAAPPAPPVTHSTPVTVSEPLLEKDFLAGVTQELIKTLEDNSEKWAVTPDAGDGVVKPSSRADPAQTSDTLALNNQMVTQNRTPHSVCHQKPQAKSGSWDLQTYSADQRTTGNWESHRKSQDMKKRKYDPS
DNA binder FP: DNA-binding compounds via dye displacement, dose response, artefact control for RAD52 inhibitor project, biochemical, fluorescence polarization, cherry-pick | shares compounds with RAD52 inh | Salmon sperm DNA/acridine orange FP displacement | AC50, µM | 8% of 1,000 active;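 active means fitted half-maximal concentration for signal loss at or below twice the highest dose tested, in every separate run, actives reach about 64 µM in these data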
* hit, by the source's call; i = inactive; u = inconclusive; x = not tested or not shown; + = active, no number; ! = not confirmed by another sample.

SMILES | INS-1E GSIS act | AF4-AF9 inh | RAD54 branch | S100A4 inh HTS | RAD52 inh | DNA binder FP
CCOC(=O)c1cnc2c(C(F)(F)F)cccc2c1NCCCN1CCOCC1 | 4 | 1 | 11 | 1 | -9 | x
COc1cccc2c3cccc(OC)c3c3[nH]cnc3c12 | x | 0 | x | -2 | 86* | i
CN1Cc2c(N3CCOCC3)nc3sc(C(=O)c4ccccc4)c(N)c3c2CC1(C)C | -15 | x | x | -1 | 60* | i
CC[n+]1ccc(/C=C/c2ccc(N(C)C)cc2)c2ccccc21 | -72 | 73* | x | 43 | 60* | 13µM*
CN(C)CCN(C(=O)c1ccc2ccccc2c1)c1nc2cc3c(cc2s1)OCO3 | -33 | u | 33 | 1 | 67* | i
COCCNC(=O)C[C@H]1C[C@@H]2c3cc(NS(C)(=O)=O)ccc3O[C@@H]2[C@H](CO)O1 | 5 | -2 | -10 | -6 | -13 | x
O=C(c1ccc2c(c1)OCO2)N1CCCc2ccccc21 | x | x | 10 | x | x | x
Cc1cccc(/C=C/C(=O)c2ccc(NC3=NCCCS3)cc2)c1 | -19 | 13 | x | -3 | 54* | i
O=C(NCCOc1ccccc1)C1CCN(C(=O)Nc2ccccc2)CC1 | -20 | 1 | -8 | -1 | -16 | x
CC(=O)c1ccc(N2CCN(S(=O)(=O)c3ccc(-c4cc(C)no4)s3)CC2)cc1 | -2 | -3 | 9 | -9 | -18 | x
Cc1ccc(-c2cnc3c(c2)C(=O)N([C@H](C)CO)C[C@@H](C)[C@H](CN(C)CC2CCCC2)O3)cc1 | 6 | 3 | 1 | 10 | 8 | x
CN1CCN(CCCNc2nc3ccccc3c3nc(-c4ccccc4)nn23)CC1 | -5 | 19 | x | 8 | 66* | i
C[N+](C)(C)CC(=O)N/N=C/c1c2ccccc2cc2ccccc12 | x | 5 | 92* | 4 | 94* | 55µM*
C[C@@H]1CCCCO[C@H](CN(C)C(=O)Nc2cccc3ccccc23)[C@@H](C)CN([C@@H](C)CO)C(=O)c2cc(NC(=O)Cc3ccccc3)ccc2O1 | -5 | 7 | 6 | -11 | -14 | x
CCOC(=O)c1c(CSc2ccc(CC)cc2)oc2ccc(O)c(CN(C)C)c12 | 786 | 23 | 30 | -9 | 58* | i
c1ccc(Cc2nnc(-c3ccccc3)o2)cc1 | 29 | x | 2 | x | x | x
CCN(CC)CCCNC(=O)c1[nH]c2ccccc2c1Sc1ccc(Cl)cc1 | -12 | 11 | -3 | -3 | 70* | i
O=C(CSc1nnc(SCc2cccc3ccccc23)s1)N/N=C/c1c[nH]c2ccccc12 | -16 | x | x | x | x | x
COc1cc2c(cc1OC)CN(c1nc(CN3CCCC3)nc3sc(C)c(C)c13)CC2 | 5 | 17 | x | -9 | 65* | i
C[C@H]1CN([C@@H](C)CO)C(=O)c2c(c3ccccc3n2C)-c2ccccc2CO[C@H]1CN(C)Cc1ccc(Cl)c(Cl)c1 | 10 | 1 | x | -1 | 1 | x
COc1ccc(CCN2C(=O)C3C(C2=O)C2C=CC3C23CC3)cc1OC (centres undefined) | -7 | 0 | 3 | 0 | -7 | x
COc1ccc2cc(CNCCOCCOCCNCc3ccc4cc(OC)ccc4c3)ccc2c1 | 12 | 7 | x | 1 | 64* | i
CCOC(=O)c1sc(N)nc1C(C)C | x | x | -7 | x | x | x
Cc1cc(N2CCOCC2)nc2ccc(NC(=S)NC(C)C)cc12 | 6 | 3 | 8 | -3 | 53* | i
CN(C)CCNC(=O)c1csc(Nc2cccc3ccccc23)n1 | 10 | 15 | 12 | 9 | 51* | i
SMILES | INS-1E GSIS act | AF4-AF9 inh | RAD54 branch | S100A4 inh HTS | RAD52 inh | DNA binder FP
Cc1ccc[n+](CC(=O)Nc2ccc(N(C)C)cc2)c1 | 9 | 4 | -6 | -27 | 78* | i
CC(C)NC(=O)N(C)C[C@@H]1Oc2c(NC(=O)c3ccncc3)cccc2C(=O)N([C@H](C)CO)C[C@H]1C | 17 | -3 | -1 | 1 | -15 | x
CCN(CC)CCNC(=O)c1cc(-c2ccco2)nc2ccccc12 | x | 6 | x | 2 | 78* | i
COC(=O)C1=C(C)N(Cc2cccc(C(F)(F)F)c2)C(=NCc2cccc(C(F)(F)F)c2)NC1c1ccc(Cl)cc1 (centres undefined) | 785* | x | x | 0 | 67* | i
CCCN1CCN(CCCNC(=O)C2CCN(c3nnc(-n4c(C)ccc4C)s3)CC2)CC1 | 3 | 6 | -14 | 0 | 58* | i
C[C@@H]1CN([C@H](C)CO)C(=O)CCCn2cc(nn2)CO[C@@H]1CN(C)C(=O)Nc1ccc(N2CCN(C)CC2)cc1 | 13 | 2 | 2 | 10 | 3 | x
O=C1C[C@@H](c2ccccc2)C(=O)N[C@H](c2ccccc2)C/C=C\C[C@@H](c2ccccc2)N1 | 9 | x | x | x | x | x
CCc1cccc2c1Sc1ccccc1CC2N1CCNCC1 (centres undefined) | x | 15 | x | 6 | 55* | i
COc1ccc(-c2sc(Nc3ccccc3)n[n+]2-c2ccccc2)cc1Br | 1 | -6 | -8 | 4 | -34 | x
COc1ccc(C#Cc2ccc([C@H]3[C@H]4CN(Cc5ccccc5F)CCCCN4[C@H]3CO)cc2)cc1 | -8 | 7 | -5 | -21 | -46 | x
CCN(CC)CCNC(=O)c1ccc(NC(=O)c2cccc(S(=O)(=O)N3CCc4ccccc43)c2)cc1 | -11 | 13 | x | 4 | 50* | i
